In ChEMBL document CHEMBL1155488, “Carbamate derivatives of betulinic acid and betulin with selective cytotoxic activity” (Bioorg Med Chem Lett, 2010):
Activity calls are given as the source filed them. The rule behind the calls is not given here.

How the values were obtained:
MCF7 [1] = test: Cytotoxicity against human MCF7 cells after 96 hrs by SRB assay; assay type: functional, cell-based; conditions: MCF7, 96 h
DLD-1 [2] = test: Cytotoxicity against human DLD1 cells after 96 hrs by SRB assay; assay type: functional, cell-based; conditions: DLD-1, 96 h
A2780 [3] = test: Cytotoxicity against human A2780 cells after 96 hrs by SRB assay; assay type: functional, cell-based; conditions: A2780, 96 h
[4] = Cytotoxicity against human Liposarcoma cells after 96 hrs by SRB assay; assay type: functional, cell-based
HT-29 [5] = test: Cytotoxicity against human HT-29 cells after 96 hrs by SRB assay; assay type: functional, cell-based; conditions: HT-29, 96 h
8505C [6] = test: Cytotoxicity against human 8505C cells after 96 hrs by SRB assay; assay type: functional, cell-based
SW-1736 = test: Cytotoxicity against human SW1736 cells after 96 hrs by SRB assay; assay type: functional, cell-based; conditions: SW-1736, 96 h
SW480 [7] = test: Cytotoxicity against human SW480 cells after 96 hrs by SRB assay; assay type: functional, cell-based; conditions: SW480, 96 h
A-431 [8] = test: Cytotoxicity against human A431 cells after 96 hrs by SRB assay; assay type: functional, cell-based; conditions: A-431, 96 h
[9] = Cytotoxicity against human A253 cells after 96 hrs by SRB assay; assay type: functional, cell-based; conditions: A253, 96 h
[10] = Cytotoxicity against human 518A2 cells after 96 hrs by SRB assay; assay type: functional, cell-based; conditions: 518A2, 96 h
A549 [11] = test: Cytotoxicity against human A549 cells after 96 hrs by SRB assay; assay type: functional, cell-based; conditions: A549, 96 h
HCT-8 [12] = test: Cytotoxicity against human HCT8 cells after 96 hrs by SRB assay; assay type: functional, cell-based; conditions: HCT-8, 96 h
HCT-116 [13] = test: Cytotoxicity against human HCT116 cells after 96 hrs by SRB assay; assay type: functional, cell-based; conditions: HCT-116, 96 h
FaDu [14] = test: Cytotoxicity against human FADU cells after 96 hrs by SRB assay; assay type: functional, cell-based
[15] = Selectivity index, ratio of IC50 for human fibroblast to IC50 for human A253 cells
Method in brief: (§1)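 The selectivity index was calculated as the IC50 on human fibroblasts divided by the IC50 on the corresponding tumor cell line.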

[16] = Selectivity index, ratio of IC50 for human fibroblast to IC50 for human 518A2 cells; method in brief: as §1
FaDu [17] = test: Selectivity index, ratio of IC50 for human fibroblast to IC50 for human FADU cells; method in brief: as §1
MCF7 [18] = test: Selectivity index, ratio of IC50 for human fibroblast to IC50 for human MCF7 cells; method in brief: as §1
A549 [19] = test: Selectivity index, ratio of IC50 for human fibroblast to IC50 for human A549 cells; method in brief: as §1
DLD-1 [20] = test: Selectivity index, ratio of IC50 for human fibroblast to IC50 for human DLD1 cells; method in brief: as §1
[21] = Selectivity index, ratio of IC50 for human fibroblast to IC50 for human Liposarcoma cells; method in brief: as §1
[22] = Selectivity index, ratio of IC50 for human fibroblast to IC50 for human SW1736 cells; method in brief: as §1
HT-29 [23] = test: Selectivity index, ratio of IC50 for human fibroblast to IC50 for human HT-29 cells; method in brief: as §1
SW480 [24] = test: Selectivity index, ratio of IC50 for human fibroblast to IC50 for human SW480 cells; method in brief: as §1
[25] = Cytotoxicity against human fibroblast after 96 hrs by SRB assay; assay type: cell-based
HCT-8 [26] = test: Selectivity index, ratio of IC50 for human fibroblast to IC50 for human HCT8 cells; method in brief: as §1
A-431 [27] = test: Selectivity index, ratio of IC50 for human fibroblast to IC50 for human A431 cells; method in brief: as §1
A2780 [28] = test: Selectivity index, ratio of IC50 for human fibroblast to IC50 for human A2780 cells; method in brief: as §1
HCT-116 [29] = test: Selectivity index, ratio of IC50 for human fibroblast to IC50 for human HCT116 cells; method in brief: as §1
8505C [30] = test: Selectivity index, ratio of IC50 for human fibroblast to IC50 for human 8505C cells; method in brief: as §1
A549 [31] = test: Induction of apoptosis in human A549 cells assessed as caspase3/7 activation at equitoxic IC90 after 6 hrs; assay type: functional, cell-based
A549 [32] = test: Induction of apoptosis in human A549 cells assessed as DNA fragmentation at equitoxic IC90 after 24 hrs by agarose gel electrophoresis
A549 [33] = test: Induction of apoptosis in human A549 cells assessed as caspase3/7 activation at equitoxic IC90 after 2 hrs; assay type: functional, cell-based

`C=C(C)[C@@H]1CC[C@]2(C(=O)OC)CC[C@]3(C)[C@H](CC[C@@H]4[C@@]5(C)CC[C@H](OC(=O)NCC)C(C)(C)[C@@H]5CC[C@]43C)[C@@H]12` gave an IC50 (MCF7 [1]) of 7.03 µM, an IC50 (DLD-1 [2]) of 18.9 µM and an IC50 (A2780 [3]) of 8.35 µM. It also gave an IC50 [4] of 6.85 µM, an IC50 (HT-29 [5]) of 7.22 µM and an IC50 (8505C [6]) of 7.22 µM. The IC50 (SW-1736) was 2.35 µM, the IC50 (SW480 [7]) was 6.67 µM and the IC50 (A-431 [8]) was 14.8 µM. The IC50 [9] was 16.7 µM, the IC50 [10] was 16.7 µM and the IC50 (A549 [11]) was 2.32 µM. It also gave an IC50 (HCT-8 [12]) of 15 µM, an IC50 (HCT-116 [13]) of 13.5 µM and an IC50 (FaDu [14]) of 5.53 µM.
With `C=C(C)[C@@H]1CC[C@]2(C(=O)O)CC[C@]3(C)[C@H](CC[C@@H]4[C@@]5(C)CC[C@H](O)C(C)(C)[C@@H]5CC[C@]43C)[C@@H]12` [BETULINIC ACID] the “Ratio IC50” value [15] was 2.27, the “Ratio IC50” value [16] was 2.56 and the “Ratio IC50” value (FaDu [17]) was 2.04. For the same compound, the IC50 (MCF7 [1]) was 12.3 µM, the “Ratio IC50” value (MCF7 [18]) was 1.7 and the “Ratio IC50” value (A549 [19]) was 1.87. The “Ratio IC50” value (DLD-1 [20]) was 1.75, the IC50 (DLD-1 [2]) was 11.9 µM and the IC50 (A2780 [3]) was 11.1 µM. The “Ratio IC50” value [21] was 1.72, the IC50 [4] was 12.1 µM and the “Ratio IC50” value [22] was 1.59. The “Ratio IC50” value (HT-29 [23]) was 1.49, the “Ratio IC50” value (SW480 [24]) was 3.21 and the IC50 [25] was 20.8 µM. The IC50 (HT-29 [5]) was 13.9 µM, the IC50 (8505C [6]) was 7.26 µM and the “Ratio IC50” value (HCT-8 [26]) was 1.59. For the same compound, the IC50 (SW-1736) was 13.1 µM, the IC50 (SW480 [7]) was 6.48 µM and the “Ratio IC50” value (A-431 [27]) was 1.65. The “Ratio IC50” value (A2780 [28]) was 1.88, the IC50 (A-431 [8]) was 12.6 µM and the IC50 [9] was 9.18 µM. The IC50 [10] was 8.13 µM, the IC50 (A549 [11]) was 11.1 µM and the “Ratio IC50” value (HCT-116 [29]) was 1.93. The “Ratio IC50” value (8505C [30]) was 2.87, the IC50 (HCT-8 [12]) was 13.1 µM and the IC50 (HCT-116 [13]) was 10.8 µM. For the same compound, the IC50 (FaDu [14]) was 10.2 µM.
Work on `C=C(C)[C@@H]1CC[C@]2(C(=O)O)CC[C@]3(C)[C@H](CC[C@@H]4[C@@]5(C)CC[C@H](OC(=O)NCC)C(C)(C)[C@@H]5CC[C@]43C)[C@@H]12` yielded an IC50 (MCF7 [1]) of 17.4 µM, an IC50 (DLD-1 [2]) of 17 µM and an IC50 (A2780 [3]) of 7.41 µM. For the same compound, the IC50 [4] was 17.9 µM, the IC50 (HT-29 [5]) was 16.7 µM and the IC50 (8505C [6]) was 17.6 µM. It also gave an IC50 (SW-1736) of 5.24 µM, an IC50 (SW480 [7]) of 16.6 µM and an IC50 (A-431 [8]) of 15.2 µM. The IC50 [9] was 17.3 µM, the IC50 [10] was 17.8 µM and the IC50 (A549 [11]) was 5.55 µM. It also gave an IC50 (HCT-8 [12]) of 16.7 µM, an IC50 (HCT-116 [13]) of 15.2 µM and an IC50 (FaDu [14]) of 13.8 µM. For the same compound, the Activity (A549 [31]) was “Active”.
In the case of `C=C(C)[C@@H]1CC[C@]2(COC(C)=O)CC[C@]3(C)[C@H](CC[C@@H]4[C@@]5(C)CC[C@H](OC(=O)Nc6ccccc6)C(C)(C)[C@@H]5CC[C@]43C)[C@@H]12`, the IC50 (MCF7 [1]) is reported as over 100 µM, the IC50 (DLD-1 [2]) is reported as over 100 µM and the IC50 (A2780 [3]) is reported as 84.2 µM. The IC50 [4] was over 100 µM, the IC50 (HT-29 [5]) was 76.4 µM and the IC50 (8505C [6]) was over 100 µM. The IC50 (SW-1736) was over 100 µM, the IC50 (SW480 [7]) was over 100 µM and the IC50 (A-431 [8]) was over 100 µM. It also gave an IC50 [9] of over 100 µM, an IC50 [10] of over 100 µM and an IC50 (A549 [11]) of over 100 µM. It also gave an IC50 (HCT-8 [12]) of over 100 µM, an IC50 (HCT-116 [13]) of over 100 µM and an IC50 (FaDu [14]) of over 100 µM.
With `C=C(C)[C@@H]1CC[C@]2(COC(C)=O)CC[C@]3(C)[C@H](CC[C@@H]4[C@@]5(C)CC[C@H](OC(=O)NCC)C(C)(C)[C@@H]5CC[C@]43C)[C@@H]12` the “Ratio IC50” value [15] was 4.99, the “Ratio IC50” value [16] was 4.76 and the “Ratio IC50” value (FaDu [17]) was 5.39. For the same compound, the IC50 (MCF7 [1]) was 5.98 µM, the “Ratio IC50” value (MCF7 [18]) was 4.07 and the Activity (A549 [32]) was “Active”. The “Ratio IC50” value (A549 [19]) was 14.41, the “Ratio IC50” value (DLD-1 [20]) was 3.52 and the IC50 (DLD-1 [2]) was 6.93 µM. The IC50 (A2780 [3]) was 4.28 µM, the “Ratio IC50” value [21] was 4.55 and the IC50 [4] was 5.35 µM. For the same compound, the “Ratio IC50” value [22] was 7.73, the “Ratio IC50” value (HT-29 [23]) was 4.8 and the “Ratio IC50” value (SW480 [24]) was 13.76. For the same compound, the IC50 [25] was 24.4 µM, the IC50 (HT-29 [5]) was 5.07 µM and the IC50 (8505C [6]) was 5.05 µM. The “Ratio IC50” value (HCT-8 [26]) was 6.2, the IC50 (SW-1736) was 3.15 µM and the IC50 (SW480 [7]) was 1.77 µM. For the same compound, the “Ratio IC50” value (A-431 [27]) was 4.87, the “Ratio IC50” value (A2780 [28]) was 5.69 and the IC50 (A-431 [8]) was 5 µM. The IC50 [9] was 4.88 µM, the IC50 [10] was 5.12 µM and the IC50 (A549 [11]) was 1.69 µM. For the same compound, the “Ratio IC50” value (HCT-116 [29]) was 5.67, the “Ratio IC50” value (8505C [30]) was 4.82 and the IC50 (HCT-8 [12]) was 3.99 µM. The IC50 (HCT-116 [13]) was 4.3 µM, the Activity (A549 [33]) was “Active” and the IC50 (FaDu [14]) was 4.62 µM. For the same compound, the Activity (A549 [31]) was “Active”.
Compound `C=C(C)[C@@H]1CC[C@]2(COC(C)=O)CC[C@]3(C)[C@H](CC[C@@H]4[C@@]5(C)CC[C@H](O)C(C)(C)[C@@H]5CC[C@]43C)[C@@H]12` has an IC50 (MCF7 [1]) of 11.4 µM, an IC50 (DLD-1 [2]) of 13.1 µM and an IC50 (A2780 [3]) of 11.7 µM. For the same compound, the IC50 [4] was 15.5 µM, the IC50 (HT-29 [5]) was 11 µM and the IC50 (8505C [6]) was 14.7 µM. For the same compound, the IC50 (SW-1736) was 12 µM, the IC50 (SW480 [7]) was 13.7 µM and the IC50 (A-431 [8]) was 12.2 µM. For the same compound, the IC50 [9] was 12.9 µM, the IC50 [10] was 15.8 µM and the IC50 (A549 [11]) was 14.4 µM. It also gave an IC50 (HCT-8 [12]) of 18 µM, an IC50 (HCT-116 [13]) of 10.7 µM and an IC50 (FaDu [14]) of 14 µM.
